CHOP UPR activ = activators of apoptotic arm of unfolded protein response (CHOP) | CHO-CHOP luciferase reporter, UPR activation, luminescence; percent of tunicamycin response over DMSO baseline | activation, % at 10 µM | actives 0.34% (n = 330,000) | AID 449763;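 active = at 10 µM dose, activation of 40% or more, normalized to positive control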;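 also: 100% = tunicamycin at 10 µg/mL and 0% = DMSO alone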
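System: CHO CHOP reporter cells. Amount: 500 cells per well. Buffer or medium: F12 medium, 10% FBS. Compound dosing: one dose, 10 µM in 0.5% DMSO. Incubation: 6 h compound exposure at 37 °C after overnight seeding. Technique: Steady-Glo luciferase luminescence. Benchmarks: tunicamycin and DMSO controls.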
Hep lipid drop = hepatic lipid droplet formation modulation | AML12 mouse hepatocytes, oleate lipid droplets, BODIPY imaging | inhibition, % at 6.5 µM | actives 0.4% (n = 240,000) | AID 1656;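 active = lipid droplet intensity inhibited by at least 50%, with more than 500 cells counted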
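Test system: AML12 mouse liver cells; schedule: overnight exposure; technique: high-content imaging of BODIPY-stained droplets and DAPI nuclei; read-out: % inhibition of corrected integrated BODIPY droplet signal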
TMEM16A inh = mouse TMEM16A channel inhibition, primary screen; Q8BHY3; HEK293 TMEM16A/YFP iodide influx fluorescence, ionomycin; normalized B-score (activity score, 25-100; higher = stronger inhibition) at 10 µM; actives 1.2% (n = 310,000);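 active = ratio plate-corrected score three or more library SD toward inhibition, starting fluorescence score within five deviations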;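 also: score derived from kinetic fluorescence span divided by baseline fluorescence per well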
TMEM16A act = mouse TMEM16A channel activation, primary screen; Q8BHY3; HEK293 TMEM16A/YFP-H148Q/I152L, iodide quench fluorescence; hits give low values; B-score at 10 µM; actives 0.3% (n = 340,000); AID 623877;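 active = fluorescence-ratio B-score plate-corrected deviation score at least 3 library SD below zero, with starting fluorescence score within 5 deviations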;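 also: channel opened by trigger with iodide after compound preincubation; score built on the fluorescence ratio of max minus min over baseline; more negative score means more quench and so TMEM16A activation or potentiation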
CHOP inhibitor = blocks CHOP induction under ER stress | CHO-K1 CHOP-promoter luciferase, tunicamycin-induced, 15-18 h | actives 3.8% (n = 220,000) | inhibition, % at 10 µM;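 active = compounds that reduced the stress-induced luciferase reporter signal by more than about 70% of percent inhibition, limit read from the data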;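 also: 0% = tunicamycin plus vehicle and 100% = wells without tunicamycin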
XBP1 UPR activ = activators of adaptive arm of unfolded protein response (XBP1) | AID 463104 | CHO-XBP1 luciferase reporter, IRE1-XBP1 UPR activation, luminescence; percent of tunicamycin response, DMSO as zero | actives 0.33% (n = 330,000) | activation, % at 20 µM;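 active = versus positive control, 20 µM dose yields 30% or more activation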;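 also: 100% = tunicamycin at 10 µg/mL and 0% = DMSO only wells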
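Material: CHO cell line with stable XBP1 luciferase reporter; buffer or medium: F12 medium containing 10% fetal bovine serum; compound: single point, 20 µM final compound, 1% DMSO; incubation: 6 h treatment, 37 °C; measured by: glow luminescence from Steady-Glo reagent; evaluation: activation, % of tunicamycin; control set: tunicamycin high, DMSO low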
UPR CHOP confirm = apoptotic UPR (CHOP) activation, confirmed | shares compounds with CHOP UPR activ | CHO-CHOP cells, CHOP-luciferase reporter luminescence; percent of tunicamycin response, DMSO as zero | activation, % at 10 µM | actives 64% (n = 1,000) | AID 463112; in the data active = activation above about 33%;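 also: 0% = DMSO wells and 100% = tunicamycin 10 µg/mL wells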
XBP1 UPR conf = confirmation of adaptive unfolded protein response (XBP1) activators. shares compounds with XBP1 UPR activ. CHO-XBP1 IRE1-XBP1 luciferase reporter, luminescence. activation, % at 20 µM. actives 63% (n = 1,000). AID 485299;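 active = reporter signal at least 30% of the positive control's activation in two or more of four replicate wells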;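 also: plate controls were DMSO negative control for no effect and tunicamycin 10 µg/mL positive control for full effect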
TMEM16A reconf = re-confirmation of mouse TMEM16A chloride channel inhibitors. HEK293 TMEM16A/YFP-H148Q, iodide quench fluorescence; ionomycin added to raise cell calcium. inhibition, % at 10 µM. actives 39% (n = 2,300). shares compounds with TMEM16A inh;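 active = mean duplicate percent inhibition, scaled so buffer wells are 0 and the reference blocker 100, over three buffer SD above buffer mean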
TMEM16A Ca cntr = alters calcium mobilization in TMEM16A HEK293 cells, counter-screen | calcium response (% of ionomycin), % at 10 µM | actives 2% (n = 2,300) | shares compounds with TMEM16A inh | TMEM16A/YFP HEK293, Fluo4 calcium mobilization | AID 652231;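 active = duplicate-averaged calcium signal over 20% of the ionomycin maximum, relative to buffer baseline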;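 also: each well's signal is peak minus trough fluorescence divided by its pre-addition baseline; 0% = buffer wells and 100% = ionomycin wells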
YFP-HEK293 quench = acts in parental YFP-HEK293 cells lacking TMEM16A, counter-screen; 2,300 tested, under 10 active; shares compounds with TMEM16A inh; YFP ratio F(max-min)/F0 at 10 µM; iodide YFP quench, ionomycin;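 active = yellow fluorescent protein signal ratio exceeding the buffer control mean by over 5 SD of those controls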;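 also: ratio is mean of duplicate wells from kinetic YFP trace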
ClC-1 rat inh = rat ClC-1 inhibition, TMEM16A specificity screen | 2,300 tested, under 10 active | CHO ClC-1-YFP, iodide influx fluorescence quench; iodide control reads 0, buffer control 100 | ratio percent, % at 10 µM | shares compounds with TMEM16A inh;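 active = duplicate-mean ratio percent above the mean of iodide-only control wells, which defines zero, plus 5 of their SD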;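 also: higher percent means stronger block of ClC-1 iodide influx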
Active calls of the source: *; i = inactive; / = no result shown. This is a sample that favours compounds with a hit; in the whole collection about 4.2% have one here.

SMILES	CHOP UPR activ	Hep lipid drop	TMEM16A inh	TMEM16A act	CHOP inhibitor	XBP1 UPR activ	UPR CHOP confirm	XBP1 UPR conf	TMEM16A reconf	TMEM16A Ca cntr	YFP-HEK293 quench	ClC-1 rat inh
Clc1ccc(-c2nnc(CSc3nnc(-c4cccs4)n3Cc3ccccc3)o2)cc1	47*	-103	25*	i	20	0	-3	/	42%*	i	-0.99	-22
CC(C)N(C(=O)[C@H]1CC(CC(=O)NCC23CC4CC(CC(C4)C2)C3)C(=O)N2CCc3c([nH]c4ccccc34)[C@]12C)C(C)C (stereo not given in full)	3	/	/	/	/	22	/	/	/	/	/	/
COc1ccc(N=c2oc3c(OC)cccc3cc2C(=O)NCc2ccco2)cc1OC	76*	-1	i	i	-33	45*	45*	17	i	i	-1.1	2
COc1cc(/C=C(/C#N)c2nc3ccccc3[nH]2)ccc1OCC(=O)Nc1ccccc1C	299*	/	i	i	60	116*	38*	79*	/	/	/	/
O=C(O)c1ccc(N/N=C/c2cc(Br)cs2)cc1	-5	/	i	i	/	-8	/	/	/	/	/	/
CN(C)S(=O)(=O)c1cc(NC(=O)COC(=O)C2COc3ccccc3O2)ccc1Cl (stereo not given)	-1	2	i	i	6	-1	/	/	/	/	/	/
C#CCNc1c2c(nc3ncnn13)CC(C)CC2 (stereo not given)	0	26	i	i	2	1	/	/	/	/	/	/
Oc1ccc(/C=N/Nc2cc(N3CCOCC3)nc(N3CCOCC3)n2)cc1O	268*	-7	i	i	-82	59*	100*	42*	/	/	/	/
CCOC(=O)c1[nH]c2ccc(Cl)cc2c1NC(=O)/C=C/c1ccc2c(c1)OCO2	54*	-9	i	i	48	168*	20	138*	/	/	/	/
CC1=C(CC/C(C)=N/NC(N)=S)C(C)(C)CCC1	151*	-14	i	i	29	58*	48*	55*	/	/	/	/
COCCn1c(=NC(=O)CN2C(=O)CCC2=O)sc2cc(S(N)(=O)=O)ccc21	1	-4	i	i	9	1	/	/	/	/	/	/
CCc1nnc(SCC(=O)NC2CCCCC2)nc1CC	0	-2	i	i	-5	1	/	/	/	/	/	/
COc1cccc(-c2nc(CS(=O)(=O)CC(=O)NC3CCCCC3C)c(C)o2)c1 (stereo not given)	2	-4	i	i	/	0	/	/	/	/	/	/
COc1cc(CN2CCc3ccc(NC(=O)CCc4ccccc4OC)cc3C2)ccc1O	0	-7	i	i	/	-4	/	/	/	/	/	/
CCOc1cc(/C=C2/NC(=S)NC2=O)ccc1OCc1ccc([N+](=O)[O-])cc1	165*	-29	i	i	30	127*	26	39*	/	/	/	/
COc1cc(/C=C/C(=O)c2ccc3c(c2)OCCO3)cc(Br)c1OCC(=O)N(C)C	135*	-20	i	i	/	13	272*	/	i	i	-1.3	-44

Screening results deposited in PubChem by several laboratories.
